In ChEMBL document CHEMBL1155099, “Natural products in parallel synthesis: triazole libraries of nonactic acid” (2008):
≈ marks a conversion by molar mass, not a printed value. Calls of active or inactive are those of the source. No rule for the calls is given here.

Key:
Saccharomyces cerevisiae [1] = experiment: Antifungal activity against Saccharomyces cerevisiae at 1 mM by almar blue dye reduction assay; format: functional, organism-based
Summary of the method: (§1)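 Single-point primary screen at 1 mM using Alamar Blue dye reduction as the growth read-out.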

Staphylococcus aureus [2] = experiment: Antibacterial activity against Staphylococcus aureus at 1 mM by almar blue dye reduction assay; format: functional, organism-based; summary of the method: as §1
Candida albicans [3] = experiment: Antifungal activity against Candida albicans at 1 mM by almar blue dye reduction assay; format: functional, organism-based; summary of the method: as §1
Pseudomonas aeruginosa [4] = experiment: Antibacterial activity against Pseudomonas aeruginosa at 1 mM by almar blue dye reduction assay; format: functional, organism-based; summary of the method: as §1
Cryptococcus neoformans [5] = experiment: Antifungal activity against Cryptococcus neoformans at 1 mM by almar blue dye reduction assay; format: functional, organism-based; summary of the method: as §1
Bacillus cereus [6] = experiment: Antibacterial activity against Bacillus cereus at 1 mM by almar blue dye reduction assay; format: functional, organism-based; summary of the method: as §1
Escherichia coli [7] = experiment: Antibacterial activity against Escherichia coli at 1 mM by almar blue dye reduction assay; format: functional, organism-based; summary of the method: as §1
Bacillus subtilis [8] = experiment: Antibacterial activity against Bacillus subtilis by almar blue dye reduction assay; format: functional
Summary of the method: (§2)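 Compounds advanced from the 1 mM screen were tested over a dilution series, with a top concentration of 1 mM, using Alamar Blue dye reduction. MIC is the lowest concentration with no dye reduction. Where inhibition was partial with some growth at the top concentration, the value is reported as '>'.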

Bacillus anthracis [9] = experiment: Antibacterial activity against Bacillus anthracis at 1mM by almar blue dye reduction assay; format: functional, organism-based
Cryptococcus neoformans [10] = experiment: Antifungal activity against Cryptococcus neoformans at by almar blue dye reduction assay; format: functional; summary of the method: as §2
Bacillus subtilis [11] = experiment: Antibacterial activity against Bacillus subtilis at 1 mM by almar blue dye reduction assay; format: functional, organism-based; summary of the method: as §1
Bacillus anthracis [12] = experiment: Antibacterial activity against Bacillus anthracis by almar blue dye reduction assay; format: functional
Bacillus cereus [13] = experiment: Antibacterial activity against Bacillus cereus by almar blue dye reduction assay; format: functional; summary of the method: as §2
Staphylococcus aureus [14] = experiment: Antibacterial activity against Staphylococcus aureus by almar blue dye reduction assay; format: functional; summary of the method: as §2
Saccharomyces cerevisiae [15] = experiment: Antifungal activity against Saccharomyces cerevisiae by almar blue dye reduction assay; format: functional; summary of the method: as §2
Candida albicans [16] = experiment: Antifungal activity against Candida albicans by almar blue dye reduction assay; format: functional; summary of the method: as §2
Escherichia coli [17] = experiment: Antibacterial activity against Escherichia coli by almar blue dye reduction assay; format: functional; summary of the method: as §2
Pseudomonas aeruginosa [18] = experiment: Antimicrobial activity against Pseudomonas aeruginosa by almar blue dye reduction assay; format: functional; summary of the method: as §2

Structure (SMILES)	Activity (Saccharomyces cerevisiae [1])	Activity (Staphylococcus aureus [2])	Activity (Candida albicans [3])	Activity (Pseudomonas aeruginosa [4])	Activity (Cryptococcus neoformans [5])	Activity (Bacillus cereus [6])	Activity (Escherichia coli [7])	MIC (Bacillus subtilis [8])	Activity (Bacillus anthracis [9])	MIC (Cryptococcus neoformans [10])	Activity (Bacillus subtilis [11])	MIC (Bacillus anthracis [12])	MIC (Bacillus cereus [13])	MIC (Staphylococcus aureus [14])	MIC (Saccharomyces cerevisiae [15])	MIC (Candida albicans [16])	MIC (Escherichia coli [17])	MIC (Pseudomonas aeruginosa [18])
CCN(CC)C(=O)[C@H](C)C1CCC(C[C@@H](C)n2cc(C#CCNC(=O)Nc3cccc(C)c3)nn2)O1 (single isomer, unassigned)	inactive	inactive	inactive	inactive	inactive	inactive	inactive	700 µg/mL (≈ 1420 µM)	inactive									
CCN(CC)C(=O)[C@H](C)[C@H]1CC[C@@H](C[C@@H](C)n2cc(C#CCOc3cccc(OC)c3OC)nn2)O1	inactive	inactive	inactive	inactive		inactive	inactive		inactive	480 µg/mL (≈ 963 µM)	inactive							
CCCCN(CC#Cc1cn([C@H](C)C[C@@H]2CC[C@H]([C@@H](C)C(=O)N3CCN(CC4CCCO4)CC3)O2)nn1)CCCC (stereo partly specified)	inactive	inactive	inactive	inactive	inactive	inactive	inactive	820 µg/mL (≈ 1440 µM)	inactive									
C[C@H](C[C@@H]1CC[C@H]([C@@H](C)C(=O)N2CCN(CC3CCCO3)CC2)O1)n1cc(C#Cc2cccc3ccccc23)nn1 (stereo partly specified)	inactive	inactive	inactive	inactive	inactive	inactive	inactive	790 µg/mL (≈ 1420 µM)	inactive		inactive	263 µg/mL (≈ 473 µM)	260 µg/mL (≈ 468 µM)					
CCOC(=O)C#Cc1cn([C@H](C)CC2CCC([C@@H](C)C(=O)N3CCN(CC4CCCO4)CC3)O2)nn1 (single isomer, unassigned)								240 µg/mL (≈ 478 µM)		480 µg/mL (≈ 957 µM)		> 480 µg/mL	240 µg/mL (≈ 478 µM)	120 µg/mL (≈ 239 µM)	240 µg/mL (≈ 478 µM)	240 µg/mL (≈ 478 µM)	120 µg/mL (≈ 239 µM)	480 µg/mL (≈ 957 µM)
C[C@H](C[C@@H]1CC[C@H]([C@@H](C)C(=O)N2CCN(CC3CCCO3)CC2)O1)n1cc(C#CCOc2cccc(-c3ccccc3)c2)nn1 (stereo partly specified)		inactive		inactive			inactive	880 µg/mL (≈ 1440 µM)		290 µg/mL (≈ 474 µM)		> 590 µg/mL	150 µg/mL (≈ 245 µM)		290 µg/mL (≈ 474 µM)	590 µg/mL (≈ 964 µM)		
C[C@H](C[C@@H]1CC[C@H]([C@@H](C)C(=O)N2CCN(CC3CCCO3)CC2)O1)n1cc(C#Cc2ccc(-c3ccccc3)cc2)nn1 (stereo partly specified)	inactive	inactive	inactive	inactive	inactive	inactive	inactive	560 µg/mL (≈ 963 µM)	inactive									
C[C@H](C[C@@H]1CC[C@H]([C@@H](C)C(=O)N(C)Cc2ccccc2)O1)n1cc(C#Cc2ccccn2)nn1	inactive	inactive	inactive	inactive	inactive	inactive	inactive				inactive	> 430 µg/mL						
C[C@H](C[C@@H]1CC[C@H]([C@@H](C)C(=O)N2CCN(CC3CCCO3)CC2)O1)n1cc(C#Cc2ccc(C(F)(F)F)cc2)nn1 (stereo partly specified)	inactive	inactive	inactive	inactive	inactive	inactive	inactive	820 µg/mL (≈ 1430 µM)	inactive									
C[C@H](C[C@@H]1CC[C@H]([C@@H](C)C(=O)N(C)Cc2ccccc2)O1)n1cc(C#CCC2CCCC2)nn1		inactive	inactive	inactive			inactive			219 µg/mL (≈ 473 µM)	inactive	440 µg/mL (≈ 951 µM)	440 µg/mL (≈ 951 µM)		220 µg/mL (≈ 476 µM)			
Cc1cccc(NC(=O)OCC#Cc2cn([C@H](C)CC3CCC([C@@H](C)C(=O)N4CCN(CC5CCCO5)CC4)O3)nn2)c1 (single isomer, unassigned)	inactive	inactive	inactive	inactive	inactive		inactive		inactive		inactive		570 µg/mL (≈ 962 µM)					
CCCCCC#Cc1cn([C@H](C)C[C@@H]2CC[C@H]([C@@H](C)C(=O)N(C)Cc3ccccc3)O2)nn1		inactive	inactive	inactive			inactive			430 µg/mL (≈ 954 µM)	inactive	430 µg/mL (≈ 954 µM)	640 µg/mL (≈ 1420 µM)		430 µg/mL (≈ 954 µM)			
C[C@H](C[C@@H]1CC[C@H]([C@@H](C)C(=O)N(C)Cc2ccccc2)O1)n1cc(C#CCN(C)CCc2ccccc2)nn1	inactive		inactive	inactive			inactive	250 µg/mL (≈ 474 µM)		500 µg/mL (≈ 947 µM)		250 µg/mL (≈ 474 µM)	250 µg/mL (≈ 474 µM)	500 µg/mL (≈ 947 µM)				
CCCCN(CC#Cc1cn([C@H](C)C[C@@H]2CC[C@H]([C@@H](C)C(=O)N(C)Cc3ccccc3)O2)nn1)CCCC	inactive		inactive	inactive			inactive	250 µg/mL (≈ 479 µM)		250 µg/mL (≈ 479 µM)		500 µg/mL (≈ 958 µM)	250 µg/mL (≈ 479 µM)	500 µg/mL (≈ 958 µM)				
COc1ccc(C#Cc2cn([C@H](C)C[C@@H]3CC[C@H]([C@@H](C)C(=O)N4CCCC4)O3)nn2)cc1	inactive	inactive	inactive	inactive	inactive	inactive	inactive		inactive		inactive							
C[C@H](C[C@@H]1CC[C@H]([C@@H](C)C(=O)N2CCCC2)O1)n1cc(C#CCC2CCCC2)nn1	inactive	inactive	inactive	inactive	inactive	inactive	inactive		inactive		inactive							
Cc1cccc(NC(=O)OCC#Cc2cn([C@H](C)CC3CCC([C@@H](C)C(=O)N4CCCC4)O3)nn2)c1 (single isomer, unassigned)	inactive	inactive	inactive	inactive	inactive	inactive	inactive		inactive		inactive							
